From ChEMBL document CHEMBL5352503, “Nonpeptidic Oxazole-Based Prolyl Oligopeptidase Ligands with Disease-Modifying Effects on α-Synuclein Mouse Models of Parkinson's Disease” (J Med Chem, 2023) come the findings set out here.

The term inhibition in vivo denotes the share of the control response that was lost under treatment.

Active and inactive are the calls of the source. The rule behind the calls is not given here.

Data set [1] concerns HEK293. Nature of the data set: Induction of autophagy in PREP knockout HEK293 cells assessed as LC3B-II expression level at 10 uM incubated for 24 hrs by Western blot analysis. It is filed as functional, cell-based. To be noted: Homo sapiens. Put shortly: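 HEK-293 PREP-KO cells, grown with 20% FBS, plated 500,000/well and attached overnight. Treated at 10 μM for 4 or 24 h (0.1% DMSO vehicle), then lysed in RIPA. LC3BII measured by Western blot, 30 μg protein loaded, band OD normalized to β-actin or vinculin.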

Data set [2] relates to HEK293. The data set is described as follows: Activation of PP2A in HEK293 cells assessed as decrease in phosphorylated PP2Ac level at 10 uM incubated for 4 hrs by immunoblot analysis. It is filed as cell-based. The note with it: Homo sapiens, filed as activator. Put shortly:
(§1)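 HEK-293 cells seeded 500,000/well, attached overnight, then exposed to compound (0.1% DMSO vehicle) for 4 or 24 h. Lysed in RIPA. Western blot with 30 μg protein on 4–20% gels, PVDF transfer, skim-milk block, primary antibody overnight at +4 °C. Detection by chemiluminescence, band OD normalized to β-actin or vinculin. pPP2Ac is the Tyr307-phosphorylated form.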
(A western blot detects proteins with antibodies after separation by electrophoresis.)

In data set [3] the test system is HEK293. The data set is described as follows: Activation of PP2A in HEK293 cells assessed as decrease in phosphorylated PP2Ac level at 10 uM incubated for 24 hrs by immunoblot analysis. It is filed as cell-based. To be noted: Homo sapiens. Put shortly: as §1
Data set [4] relates to Mus musculus. The data set is described as follows: Upregulation of total PP2Ac level in C57BL/6JRccHsd mouse brain at 10 mg/kg, ip measured after 45 mins by Western blot analysis. It is filed as functional, organism-based. In a few lines: (§2)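 Mice given 10 mg/kg i.p. in 5% Tween-20 in 0.9% NaCl, with vehicle-injected controls. Brains collected 45 min after injection. Homogenates analysed by Western blot for pPP2A, PP2A and LC3BII, with OD normalized to β-actin or vinculin.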

Data set [5] has as its system Mus musculus. The data set is described as follows: Neuroprotective activity against AAV2-CBA-GFP injected C57BL/6JRccHsd mouse model of Parkinson's disease assessed as change in tyrosine hydroxylase positive dopaminergic neuron immunoreactivity in substantia nigra pars compacta at 10 mg/kg/day, ip administered for 2 weeks by optical density based analysis. It is filed as functional, organism-based.

In data set [6] the target is Alpha-synuclein (Homo sapiens) (UniProt P37840). The data set is described as follows: Inhibition of alpha-synuclein (unknown origin) dimerization transfected in mouse Neuro2a cells at 10 uM incubated for 4 hrs by Protein-fragment complementation assay. It is filed as cell-based.
For data set [7], the system named is HEK293. Nature of the data set: Induction of autophagic flux in HEK293 cells expressing GFP-LC3B-RFP at 10 uM incubated for 24 hrs by Hoechst staining based assay. To be noted: Homo sapiens. It is filed as functional, cell-based.
Data set [8] deals with Mus musculus. Nature of the data set: Upregulation of LC3B-II level in C57BL/6JRccHsd mouse brain at 10 mg/kg, ip measured after 45 mins by Western blot analysis. It is filed as functional, organism-based. Put shortly:
as §2

The test system of data set [9] is HEK293. The data set is described as follows: Activation of PP2A in HEK293 cells assessed as increase in total PP2Ac level at 10 uM incubated for 4 hrs by immunoblot analysis. It is filed as cell-based. To be noted: Homo sapiens, filed as activator. In a few lines: as §1
Data set [10] is described as follows: In vivo inhibition of PREP in C57BL/6JRccHsd mouse liver at 10 mg/kg, ip measured for 3 hrs by LC-MS analysis relative to control. It is filed as functional.
Data set [11] is described as follows: Permeability of the compound across blood brain barrier in C57BL/6JRccHsd mouse at 1.86 uM, ip measured at 15 mins by LC-MS analysis. It is filed as ADME, organism-based. To be noted: 0.25 h. In a few lines:
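Male C57BL/6JRCcHsd mice, 10 weeks old, dosed 10 mg/kg i.p. in 5% Tween-20 in 0.9% NaCl. Brains collected at 15, 30, 45, 60, 120 and 180 min. Brain compound concentration measured by LC-MS, and AUC0–180 min calculated.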

Data set [12] relates to Mus musculus. Nature of the data set: Downregulation of alpha-syn oligomer expression in C57BL/6JRccHsd mouse striatum injected with AAV2-CBA-alpha-synuclein virus at 10 mg/kg/day, ip administered for 2 weeks by optical density based analysis. It is filed as functional, organism-based. Put shortly: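 Unilateral AAV2-CBA-αSyn was injected above the SNpc of male C57BL/6JRCcHsd mice. Dosing at 10 mg/kg/day i.p. by Alzet minipump began 4 weeks after injection. Brain sections were immunostained for oligomer-specific αSyn and optical density was measured in striatum and SNpc, with n = 7–9/group, reported as mean ± SEM.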

In data set [13] the test system is HEK293. The data set is described as follows: Activation of PP2A in HEK293 cells assessed as increase in LC3B-II level at 10 uM incubated for 4 hrs by immunoblot analysis. The note with it: Homo sapiens, filed as activator. It is filed as cell-based. In a few lines: as §1
Data set [14] concerns HEK293. The data set is described as follows: Activation of PP2A in HEK293 cells assessed as increase in total PP2Ac level at 10 uM incubated for 24 hrs by immunoblot analysis. To be noted: Homo sapiens, filed as activator. It is filed as cell-based. In a few lines:
as §1

The target of data set [15] is Alpha-synuclein (Homo sapiens) (UniProt P37840). The data set is described as follows: Inhibition of alpha-synuclein (unknown origin) dimerization transfected in HEK293 cells at 10 uM incubated for 4 hrs by luminescence based multimode plate reader method. It is filed as cell-based.
The target in data set [16] is Dipeptidyl peptidase 4 (Homo sapiens) (UniProt P27487). The data set is described as follows: Inhibition of human DPP4 using Ala-Pro-para-nitroanilide as substrate at 1 to 10 uM preincubated for 15 mins followed by substrate addition and measured for 10 mins. To be noted: dose 1-10 µM, time 25.0 min. In a few lines:
(§3)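 Ala-Pro-pNA substrate at 25 μM for DPP4 (purified from human seminal plasma) or 150 μM for DPP9 (Sf9-expressed). Buffer pH 7.4: 0.05 M HEPES-NaOH, 0.1% Tween-20, 0.1 mg/mL BSA, 150 mM NaCl. Compound at 1 and 10 μM final, preincubated 15 min at 37 °C. pNA release read kinetically at 405 nm for at least 10 min.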

For data set [17], the system named is HEK293. Nature of the data set: Activation of PP2A in HEK293 cells assessed as decrease in inactive phosphorylated PP2Ac level at 1 uM incubated for 4 hrs by Western blot analysis. To be noted: Homo sapiens, filed as activator. It is filed as cell-based. In a few lines: as §1
The target of data set [18] is Dipeptidyl peptidase 9 (Homo sapiens) (UniProt Q86TI2). The data set is described as follows: Inhibition of human DPP9 expressed in Sf9 insect cells using Ala-Pro-para-nitroanilide as substrate at 1 to 10 uM preincubated for 15 mins followed by substrate addition and measured for 10 mins. The note with it: dose 1-10 µM, time 25.0 min. Put shortly: as §3
Chain of Dipeptidyl peptidase 9 (Homo sapiens) (Q86TI2 2-863 limits assumed): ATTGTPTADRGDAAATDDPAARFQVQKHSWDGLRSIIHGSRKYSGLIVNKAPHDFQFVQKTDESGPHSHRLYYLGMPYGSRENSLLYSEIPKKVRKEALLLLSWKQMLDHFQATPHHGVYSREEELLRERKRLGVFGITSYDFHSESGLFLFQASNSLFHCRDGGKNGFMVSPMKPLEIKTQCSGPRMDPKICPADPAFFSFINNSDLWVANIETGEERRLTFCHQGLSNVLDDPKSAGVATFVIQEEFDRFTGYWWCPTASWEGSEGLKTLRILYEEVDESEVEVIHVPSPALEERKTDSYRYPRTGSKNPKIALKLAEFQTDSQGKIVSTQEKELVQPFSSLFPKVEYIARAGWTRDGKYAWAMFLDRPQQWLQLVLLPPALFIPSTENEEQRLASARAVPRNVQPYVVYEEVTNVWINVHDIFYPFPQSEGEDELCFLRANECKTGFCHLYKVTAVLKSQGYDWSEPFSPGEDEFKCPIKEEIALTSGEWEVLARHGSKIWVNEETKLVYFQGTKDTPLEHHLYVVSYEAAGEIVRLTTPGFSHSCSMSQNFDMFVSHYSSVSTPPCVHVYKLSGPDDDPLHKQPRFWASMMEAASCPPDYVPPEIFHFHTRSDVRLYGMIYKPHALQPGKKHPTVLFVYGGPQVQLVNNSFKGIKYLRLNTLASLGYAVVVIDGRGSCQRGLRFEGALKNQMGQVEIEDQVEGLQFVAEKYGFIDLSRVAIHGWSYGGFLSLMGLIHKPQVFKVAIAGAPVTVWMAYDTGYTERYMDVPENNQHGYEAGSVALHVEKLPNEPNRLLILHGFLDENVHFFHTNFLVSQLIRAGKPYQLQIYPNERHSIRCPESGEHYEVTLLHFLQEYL
The subject of data set [19] is HEK293. Nature of the data set: Activation of PP2A in HEK293 cells assessed as increase in LC3B-II level at 10 uM incubated for 24 hrs by immunoblot analysis. To be noted: Homo sapiens, filed as activator. It is filed as cell-based. Put shortly: as §1

Chain of Dipeptidyl peptidase 4 (Homo sapiens) (P27487 whole entry, looked up): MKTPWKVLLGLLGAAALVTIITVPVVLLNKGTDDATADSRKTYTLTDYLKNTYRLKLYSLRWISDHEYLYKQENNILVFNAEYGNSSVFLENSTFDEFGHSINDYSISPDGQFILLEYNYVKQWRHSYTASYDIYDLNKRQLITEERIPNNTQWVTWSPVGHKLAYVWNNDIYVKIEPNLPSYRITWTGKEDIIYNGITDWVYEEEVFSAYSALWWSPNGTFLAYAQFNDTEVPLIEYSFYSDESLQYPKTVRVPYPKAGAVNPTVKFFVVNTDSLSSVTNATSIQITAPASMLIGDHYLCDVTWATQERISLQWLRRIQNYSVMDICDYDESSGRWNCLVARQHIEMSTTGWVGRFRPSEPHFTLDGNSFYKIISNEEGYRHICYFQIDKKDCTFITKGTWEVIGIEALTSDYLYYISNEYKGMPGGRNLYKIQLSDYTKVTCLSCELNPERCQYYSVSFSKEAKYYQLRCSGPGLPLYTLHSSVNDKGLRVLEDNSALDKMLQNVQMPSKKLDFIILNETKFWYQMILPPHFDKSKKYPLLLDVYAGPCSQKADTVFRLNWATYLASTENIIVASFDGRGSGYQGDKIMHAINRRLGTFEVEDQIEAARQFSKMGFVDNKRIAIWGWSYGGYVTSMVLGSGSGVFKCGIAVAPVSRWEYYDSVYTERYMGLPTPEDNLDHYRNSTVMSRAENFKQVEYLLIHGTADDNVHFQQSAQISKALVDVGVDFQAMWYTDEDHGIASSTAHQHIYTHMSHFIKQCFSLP

`Cc1nc(CCCc2ccccc2)oc1N1CCC[C@H]1C#N`: the outcome in the data set with HEK293 [1], with HEK293 [3] and in the data set with Mus musculus [5] was inactive. The outcome with HEK293 [2], with Mus musculus [4], in the data set on HEK293 [7], in the data set on Mus musculus [8], in the data set with HEK293 [9] and in the data set with Mus musculus [12] was Active. The result in the data set on HEK293 [13], in the data set on HEK293 [14], in the data set with HEK293 [17] and in the data set with HEK293 [19] was Active. Also, the inhibition result in data set [6] and in data set [15] was “Active” each time. Besides, the inhibition in vivo at 10 mg/kg in data set [10] was around 25%. Moreover, the pBBB entry in data set [11] was “Permeable”. In addition, the inhibition entry in data set [16] and in data set [18] was “inactive” throughout.
